From PubChem BioAssay
PKD1 inh = inhibitors of human PKD1 kinase, biochemical, fluorescence polarization. PKD1 kinase fluorescence polarization assay. inhibition, % (concentration not given with the values). hit rate 0.056% among 200,000; in the data active = inhibition above about 50%
Rad51 HR inh = human RAD51 strand exchange inhibitors, primary screen, biochemical, fluorescence; hit rate 0.085% among 200,000; AID 1385, 2008; DNA repair protein RAD51 homolog 1 (Homo sapiens), Q06609; hRad51 DNA strand exchange, fluorescence dequenching; inhibition, % at 10 µM;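 active = inhibition above 40% at the single screening dose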;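 also: 0% = DMSO control wells and 100% = blanks with heterologous ssDNA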
Target sequence (Q06609 whole entry, looked up): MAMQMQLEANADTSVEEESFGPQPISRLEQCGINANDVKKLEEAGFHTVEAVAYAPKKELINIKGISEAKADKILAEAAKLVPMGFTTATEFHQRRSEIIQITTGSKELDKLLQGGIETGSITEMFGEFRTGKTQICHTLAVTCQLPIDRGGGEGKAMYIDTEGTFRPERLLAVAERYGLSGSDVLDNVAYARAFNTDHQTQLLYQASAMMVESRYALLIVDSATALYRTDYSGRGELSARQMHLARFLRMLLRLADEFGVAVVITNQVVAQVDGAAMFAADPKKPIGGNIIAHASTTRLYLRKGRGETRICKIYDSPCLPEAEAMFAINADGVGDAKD
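Test system: preformed human Rad51 ssDNA filaments; also added: Donor/quencher-labelled 47-bp dsDNA substrate; doses: 10 µM final, single point; times: 37 °C 15-min filament assembly, 30-min compound preincubation, 15-min exchange; detection: FRET fluorescence dequenching, excitation 485 nm, emission 520 nm; read-out basis: Fluorescence-based percent inhibition, control- and blank-normalised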
ROMK primary = ROMK potassium channel modulators, primary screen, cell-based, thallium flux, MLSMR library; AID 1918, 2009; hit rate 2% among 130,000; ATP-sensitive inward rectifier potassium channel 1 (Homo sapiens), P48048; B-score at 10 µM; Tet-inducible ROMK, thallium flux fluorescence; actives lie on both sides;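 active = signal ratio slope over the read window, or its plate-corrected B-score, at least 3 SD from the plate mean, either direction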;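 also: B-score of the F/F0 ratio slope over 7 to 12 s after thallium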
Cl transport mod = KCC2 cotransporter modulators, thallium flux, primary screen, cell-based, HEK293 KCC2, FluoZin-2 fluorescence, MLSMR. KCC2 cells, thallium flux FluoZin-2 fluorescence. B-score of Tl+ flux slope (higher = more flux/activation; lower = inhibition) at 10 µM. hit rate 2.2% among 190,000. AID 1456, 2008;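 active = thallium flux slope and its plate-corrected score both differing from the plate sample mean at a set confidence after two filtering rounds, in either direction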;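 also: slope of fluorescence scaled to starting intensity during 10 to 20 s after thallium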
ROMK hit retest = ROMK channel modulator hit retest, confirmation, cell-based, thallium flux, duplicate, resupplied hits; shares compounds with ROMK primary; fluorescence ratio; hits give low values; normalized thallium flux (F/F0 slope) at 10 µM; hit rate 54% among 3,000; AID 1917, 2009;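 active = Flux at 10 µM at least 3 SD below or above vehicle control mean in one or both replicates; inconclusive = no clear call, values can overlap the other calls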
Active calls of the source: *; ? = inconclusive; / = not tested or not shown. Hits are enriched below; roughly 3% of the tested compounds scored in any of these assays.

SMILES | PKD1 inh | Rad51 HR inh | ROMK primary | Cl transport mod | ROMK hit retest
Brc1ccc(N=C/C=C/C=C/Nc2ccc(Br)cc2)cc1 | -5 | -3 | / | 2.6 | ?
Cc1ccc2[nH]c3c(N4CCCCCC4)ncnc3c2c1 | -7 | / | -4* | / | 0.058*
CCCCN(C(=O)NC(=O)Nc1ccc(C)cn1)S(C)(=O)=O | -2 | 4 | / | 0.11 | /
CCOC(=O)c1sc(NC(=O)CSc2n[nH]c(-c3ccccc3)n2)c(C#N)c1C | -3 | / | / | -2.3 | 0.059*
CCOC(=O)c1c(CSC(=N)N)n(-c2ccc(C)cc2)c2cc(Br)c(OC(C)=O)cc12 | -10 | 0 | / | 0.25 | 0.045*
COc1ccc(/C=N/N=C/c2ccc(OC)c(OC)c2)cc1OC | -4 | -2 | / | 1.2 | /
Cc1ccc(CN2CCN(Cc3cnc(N4CCOCC4)s3)CC2CCO)cc1 (stereo not given) | -2 | 4 | 0.095 | -0.86 | /
CC1=NNC(=O)C1C(c1cccc(O)c1)C(C#N)C#N (stereo not given) | / | 20 | -2.4* | -0.6 | 0.076
O=C(c1ccncc1)c1ccc(N2CCN(C3CC(=O)N(Cc4ccccc4)C3=O)CC2)cc1 (stereo not given) | 3 | 10 | -4* | / | ?
COc1ccc2c(c1)C(=NN)c1cc(OC)ccc1-2 | -4 | -2 | / | -1.1 | /
CN1CCCN(C(=O)CC(c2ccccc2)c2ccccc2)CC1 | -4 | -5 | / | 1.1 | /
C=CCn1c(SCC(=O)N2CCc3ccccc3C2)nc2sc(CC)cc2c1=O | -11 | -8 | / | -0.61 | 0.082
OC(CNC1CCCCC1)COCCOc1ccc(Br)cc1 (stereo not given) | -16 | -2 | -4.1* | 1.5 | 0.059*
CC1=NOC(=O)/C1=C/c1ccc(O)cc1 | -6 | 5 | -3.7* | / | 0.048*
CC(=O)/C(=N\Nc1ccc(C)cc1)Sc1nncn1C | -3 | 9 | 0.17 | -0.53 | /
O=C(Cn1cnc([N+](=O)[O-])n1)NCc1ccccc1 | -15 | / | -0.28 | / | /
Cc1nn(CC(=O)Nc2cccnc2)c(C)c1[N+](=O)[O-] | -2 | 2 | 0.26 | 0.23 | /
CCc1ccccc1NS(=O)(=O)c1ccc(SC)cc1 | -1 | 8 | -1.6* | 0.01 | 0.065*
COc1ccc(N2C(=O)C3CCCN3C2c2ccccc2F)cc1 (stereo not given) | -8 | -2 | / | 0.15 | /
O=c1[nH][nH]c(C(F)(F)F)c1C=NCc1cccs1 | 3 | -3 | 0.064 | -0.7 | /
Cc1cnc2ncc3sccc3c2c1 | 1 | -31 | -3.6* | -1.7 | 0.059*
CN1C(=O)C2(OCC(COc3ccc(Cl)cc3)O2)c2ccccc21 (stereo not given) | 6 | -5 | / | 0.5 | 0.078
Cc1cccc(NC(=O)c2cc([N+](=O)[O-])ccc2N2CCCCC2)n1 | -4 | 1 | -0.79 | 0.069 | /
Cc1cc(F)ccc1N1CCC(N2CCN(CCC(C)C)C(CCO)C2)CC1 (stereo not given) | -6 | -6 | -2.8* | -0.094 | 0.058*
COc1ccc(-n2c(-c3cnccn3)n[nH]c2=S)cc1 | -5 | 7 | / | -0.37 | 0.086
SMILES | PKD1 inh | Rad51 HR inh | ROMK primary | Cl transport mod | ROMK hit retest
O=C(NC1CCN(C(=O)c2cccs2)CC1)c1ccccc1 | / | -3 | -0.03 | -0.52 | /
COc1ccc(NS(=O)(=O)c2ccc(NS(C)(=O)=O)cc2)cc1 | 0 | 5 | -3.2* | / | 0.083
CCc1ccc2nc(SCC(=O)Nc3nnc(C)s3)c(C)cc2c1 | -1 | 1 | 0.92 | 0.73 | 0.091
O=C(C1CCN(S(=O)(=O)c2ccccc2F)CC1)N1CCc2ccccc2C1 | 1 | 9 | -0.94 | -2.9 | /
CCCn1c(N)nc2ccccc21 | 3 | -6 | / | 0.55 | /
Cc1cccc(N2CCN(C3=NC(=O)C(Cc4ccccc4)S3)CC2)c1 (stereo not given) | 5 | -6 | / | -0.97 | /
CCOc1cc(Br)c(C=O)cc1OCC | -5 | -4 | 2.9* | -0.93 | 0.1*
Cc1sc2ncnc(OCC(=O)N3CCN(C(=O)c4ccco4)CC3)c2c1C | -4 | 23 | -0.14 | -1.2 | /
Cc1cc(C)cc(NC(=O)Cn2c(-c3ccccc3Cl)nc3ccccc32)c1 | 8 | -6 | / | 0.55 | /
N#C/C(=C\c1cccc(Oc2ccccc2)c1)C(=O)N1CCOCC1 | 23 | -8 | -7* | 0.35 | 0.036*
COc1ccc(-c2[nH]ncc2CN(CCO)Cc2cccs2)c(F)c1 | 13 | 13 | -0.058 | -0.99 | /
Cc1nc2cc(F)ccc2n1C1CCN(S(=O)(=O)c2ccccc2)CC1 | -7 | -3 | -6.1* | -0.28 | ?
O=C(CCCn1cnc([N+](=O)[O-])n1)Nc1cccc2ccccc12 | -9 | 2 | 0.022 | 0.39 | 0.073
COc1cc(C(=O)Nc2ccc3oc(-c4cccnc4)nc3c2)cc(OC)c1OC | -2 | -3 | -0.76 | -1.7 | 0.079
O=C(c1ccc([N+](=O)[O-])cc1)N(Cc1ccc(Br)cc1)N1C(=O)CCCC1=O | -6 | -1 | -7.3* | / | 0.037*
COc1ccc(NC(=O)COC(=O)Cc2c(F)cccc2Cl)cc1OC | -3 | 8 | 0.019 | -0.41 | /
COC(=O)CC/C(O)=C1\C(=O)CC(C)(C)CC1=NCCc1nc2ccccc2[nH]1 | -1 | 4 | / | 0.53 | /
CN(C)C(=O)c1c(C(F)(F)F)nn(C)c1Cl | 1 | 0 | 0.083 | 1 | /
C=CC(=O)NCCCc1cc(C(C)(C)C)c(O)c(C(C)(C)C)c1 | 3 | 8 | / | -0.017 | /
N#Cc1c(NCc2ccccc2)ccnc1NCc1cccnc1 | -10 | -9 | / | 0.16 | 0.073
CC1(C)CC(=O)C2=C(C1)N(CCN1CCOCC1)C1=C(C(=O)CC(C)(C)C1)C2c1cccc(Cl)c1 | 7 | -12 | -3* | / | 0.052*
COc1ccc(N=Cc2oc3ccc4ccccc4c3c2O)cc1 | -2 | -316 | -3.5* | 0.078 | 0.053*
CC1(C)Cc2nc3scc(NC(=O)c4ccccc4)c3cc2CO1 | / | 9 | / | -1.7 | /
O=C1C2C(c3ccccc3)C=CC(c3ccccc3)C2C(=O)N1c1ccccn1 (stereo not given) | 5 | / | 0.032 | 0.59 | /
O=C(NNC1CC(=O)N(c2ccccc2)C1=O)c1cccnc1 (stereo not given) | / | 17 | / | 1.2 | 0.074
SMILES | PKD1 inh | Rad51 HR inh | ROMK primary | Cl transport mod | ROMK hit retest
COc1cc(C)nc(NC(=O)COc2ccc(Cl)cc2C)n1 | -2 | -8 | / | 0.68 | ?
N=c1oc2ccc3ccccc3c2cc1-c1nc(-c2ccccc2)cs1 | 5 | -27 | / | 0.73 | 0.048*
CCc1ccc(CN(C)C(=O)CCc2nnc(CCc3ccccc3OC)o2)nc1 | -1 | -7 | -0.035 | -0.035 | /
COc1ccccc1N(C)S(=O)(=O)c1ccc(C(=O)OCC(=O)NCc2ccco2)cc1 | -5 | 1 | -2.2 | -0.86 | /
S=C(NCCc1ccccc1)NC1CC2CCC(C1)N2Cc1ccccc1 (stereo not given) | 1 | 7 | -2.3* | -1.5 | 0.057*
CCCC1=C(C(=O)OCC)C(c2cccs2)C(C#N)=C(N)O1 (stereo not given) | -4 | -8 | 2.3* | -0.085 | 0.08
CCOC(=O)c1ccc(NNC(=O)CC)c([N+](=O)[O-])c1 | 2 | 3 | -0.072 | 1.3 | /
O=C(CNc1ccc(Cl)cc1)c1ccc(Br)cc1 | 6 | 3 | 2.7* | -0.084 | 0.086
